# Data taken from ChEMBL document CHEMBL4138098, “Synthesis and pharmacological evaluation of neurosteroid photoaffinity ligands” (Eur J Med Chem, 2017).
# pEC50: −log10 of the molar value. Calls of active or inactive are those of the source. The rule behind the calls is not given here.
# How the values were obtained:
# [1] = molecular target: T1, GABA-A receptor; alpha-1/beta-3/gamma-2 (Homo sapiens) (UniProt P14867+P18507+P28472); experiment: Induction of [3H]azietomidate photoincorporation at human GABAA receptor alpha1beta3gamma2 expressed in HEK293 TetR cells at 0.3 to 1 uM after 30 mins by liquid scintillation counting method; assay type: cell-based
# Procedure, shortened: (§1)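 Radioligand resuspended 30 min at 4°C; unlabeled steroid added (0.5% methanol final), 30 min at 4°C. Irradiated 30 min on ice at 365 nm. SDS-PAGE; stained subunit bands excised and counted by liquid scintillation; duplicates, means and ranges.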
# Anura [2] = experiment: Potency index, ratio of Alphaxalone EC50 to compound EC50 for anesthetic activity in tadpole; assay type: functional
# [3] = molecular target: T1, GABA-A receptor; alpha-1/beta-3/gamma-2 (Homo sapiens); experiment: Binding affinity to human GABAA receptor alpha1beta3gamma2 expressed in HEK293 TetR cells assessed as photolabeling at 0.7 uM after 30 mins in presence of 100 uM bicuculline by coomassie blue staining based fluorographic method; assay type: cell-based; settings: tested as the 3H-labelled form
# Anura [4] = experiment: Anesthetic activity in tadpole assessed as loss of righting reflexes at 0.01 to 1 uM pretreated with tadpole followed by compound washout and transfer to fresh water measured up to 1 hr; assay type: functional, organism-based
# [5] = molecular target: GABA-A receptor; alpha-1/beta-2/gamma-2 (Homo sapiens) (UniProt P14867+P47870+P18507); experiment: Positive allosteric modulation of human GABAA receptor alpha1beta2gamma2L expressed in Xenopus laevis oocytes assessed as potentiation of GABA chloride current up to 100 uM incubated for 15 to 25 secs by two-electrode voltage clamp assay relative to control; assay type: cell-based
# Procedure, shortened: (§2)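 Xenopus laevis oocytes injected with ~100 ng cRNA of human α1, β2, γ2L (1:1:2). Two-electrode voltage clamp at −50 mV, room temperature, perfused with ND96 pH 7.5. Compound diluted from DMSO stock into ND96 (≤1% DMSO final). Applied 15–25 s with ~3 min washes.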
# [6] = molecular target: T1, GABA-A receptor; alpha-1/beta-3/gamma-2 (Homo sapiens); experiment: Induction of [3H]R-mTFD-MPAB photoincorporation at human GABAA receptor alpha1beta3gamma2 expressed in HEK293 TetR cells at 0.3 to 1 uM after 30 mins by liquid scintillation counting method; assay type: cell-based; procedure, shortened: as §1
# Anura [7] = experiment: Anesthetic activity in tadpole assessed as loss of righting reflexes; assay type: functional, organism-based
# [8] = molecular target: T2, Gamma-aminobutyric acid receptor subunit beta-3 (Homo sapiens) (UniProt P28472); experiment: Binding affinity to human GABAA receptor beta3 assessed as photolabeling at 0.7 uM after 30 mins by Coomassie blue staining based fluorographic method relative to control; settings: tested as the 3H-labelled form
# T2 sequence (whole entry): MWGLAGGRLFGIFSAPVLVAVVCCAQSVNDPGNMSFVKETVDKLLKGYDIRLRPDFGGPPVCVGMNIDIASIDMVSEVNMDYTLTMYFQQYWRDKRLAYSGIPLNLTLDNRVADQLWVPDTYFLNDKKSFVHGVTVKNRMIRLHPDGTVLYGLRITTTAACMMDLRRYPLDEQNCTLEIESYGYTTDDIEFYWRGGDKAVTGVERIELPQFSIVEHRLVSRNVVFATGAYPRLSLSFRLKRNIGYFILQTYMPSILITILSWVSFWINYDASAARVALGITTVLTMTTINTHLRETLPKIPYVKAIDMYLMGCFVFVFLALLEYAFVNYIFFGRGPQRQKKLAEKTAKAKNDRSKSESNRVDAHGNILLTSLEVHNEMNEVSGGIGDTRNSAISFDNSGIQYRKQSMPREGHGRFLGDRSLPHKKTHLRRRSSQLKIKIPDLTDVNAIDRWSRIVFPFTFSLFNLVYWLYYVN
# [9] = molecular target: T3, Gamma-aminobutyric acid receptor subunit alpha-1 (Homo sapiens) (UniProt P14867); experiment: Binding affinity to human GABAA receptor alpha1 assessed as photolabeling at 0.7 uM after 30 mins by Coomassie blue staining based fluorographic method relative to control; settings: tested as the 3H-labelled form
# T3 sequence (whole entry): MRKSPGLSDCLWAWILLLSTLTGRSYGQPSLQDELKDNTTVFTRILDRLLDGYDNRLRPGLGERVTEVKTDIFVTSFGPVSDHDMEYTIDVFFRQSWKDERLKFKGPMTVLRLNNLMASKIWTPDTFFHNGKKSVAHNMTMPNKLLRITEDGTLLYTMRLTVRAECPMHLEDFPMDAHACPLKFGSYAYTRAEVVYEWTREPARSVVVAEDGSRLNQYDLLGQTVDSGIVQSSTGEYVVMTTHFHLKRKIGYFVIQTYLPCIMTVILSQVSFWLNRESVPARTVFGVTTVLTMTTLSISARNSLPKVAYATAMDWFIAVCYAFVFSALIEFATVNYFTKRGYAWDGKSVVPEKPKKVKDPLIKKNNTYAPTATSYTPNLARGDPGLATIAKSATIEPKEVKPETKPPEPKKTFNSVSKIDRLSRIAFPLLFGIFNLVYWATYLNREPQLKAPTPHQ
# [10] = molecular target: T1, GABA-A receptor; alpha-1/beta-3/gamma-2 (Homo sapiens); experiment: Binding affinity to human GABAA receptor alpha1beta3gamma2 expressed in HEK293 TetR cells assessed as photolabeling at 0.7 uM after 30 mins in presence of 300 uM GABA and 30 uM alphaxalone by coomassie blue staining based fluorographic method; assay type: cell-based; settings: tested as the 3H-labelled form
# [11] = molecular target: T4, GABA-A receptor; alpha-1/beta-2/gamma-2 (Homo sapiens, UniProt P14867+P18507+P47870); experiment: Positive allosteric modulation of human GABAA receptor alpha1beta2gamma2L expressed in Xenopus laevis oocytes assessed as potentiation of GABA chloride current incubated for 15 to 25 secs by two-electrode voltage clamp assay; assay type: cell-based; procedure, shortened: as §2
# T4 sequence (P14867 whole entry): T3 sequence (whole entry)
# T4 sequence (P47870 whole entry): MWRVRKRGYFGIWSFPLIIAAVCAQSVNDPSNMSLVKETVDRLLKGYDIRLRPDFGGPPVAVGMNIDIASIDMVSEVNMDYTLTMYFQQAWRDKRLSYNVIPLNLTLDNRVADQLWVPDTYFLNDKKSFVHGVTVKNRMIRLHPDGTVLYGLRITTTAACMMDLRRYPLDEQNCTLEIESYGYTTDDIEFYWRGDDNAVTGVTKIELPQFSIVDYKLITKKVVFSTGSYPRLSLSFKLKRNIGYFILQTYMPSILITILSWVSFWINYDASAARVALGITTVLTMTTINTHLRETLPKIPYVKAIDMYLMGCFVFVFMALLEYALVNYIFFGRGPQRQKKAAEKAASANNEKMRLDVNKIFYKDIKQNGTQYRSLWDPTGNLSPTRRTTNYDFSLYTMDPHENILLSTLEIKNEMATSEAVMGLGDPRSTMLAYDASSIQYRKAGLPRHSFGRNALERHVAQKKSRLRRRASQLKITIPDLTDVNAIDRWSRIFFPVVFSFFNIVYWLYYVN
# T4 sequence (P18507 whole entry): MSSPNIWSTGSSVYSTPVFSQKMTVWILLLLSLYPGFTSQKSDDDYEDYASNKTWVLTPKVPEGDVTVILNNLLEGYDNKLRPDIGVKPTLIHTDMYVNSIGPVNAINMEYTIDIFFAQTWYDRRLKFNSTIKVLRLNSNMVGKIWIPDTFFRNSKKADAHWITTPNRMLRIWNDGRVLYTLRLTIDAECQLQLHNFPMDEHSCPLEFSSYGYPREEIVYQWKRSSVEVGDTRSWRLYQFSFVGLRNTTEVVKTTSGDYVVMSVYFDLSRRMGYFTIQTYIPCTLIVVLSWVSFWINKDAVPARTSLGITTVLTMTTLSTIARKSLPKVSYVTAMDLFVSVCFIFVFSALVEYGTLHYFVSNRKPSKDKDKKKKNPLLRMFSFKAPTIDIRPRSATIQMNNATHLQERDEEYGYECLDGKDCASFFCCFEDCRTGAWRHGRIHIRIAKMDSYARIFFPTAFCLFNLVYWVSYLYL
# [12] = molecular target: T1, GABA-A receptor; alpha-1/beta-3/gamma-2 (Homo sapiens); experiment: (§3) Displacement of [3H]muscimol from human GABAA receptor alpha1beta3gamma2 expressed in HEK293 TetR cell membranes after 1 hr by liquid scintillation counting method
# Procedure, shortened: (§4)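 Membranes from HEK293 TetR cells expressing human α1β3γ2 GABAA receptor (200 μg protein) in 10 mM phosphate pH 7.4, 200 mM KCl, 1 mM EDTA. Filtered on PEI-treated GF/B filters, washed cold, scintillation counted. Triplicates, mean ± SD.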
# [13] = molecular target: T5, GABA-A receptor; alpha-1/beta-3/gamma-2 (Homo sapiens, UniProt P14867+P18507+P28472); experiment: as §3; procedure, shortened: as §4
# T5 sequence (P14867 whole entry): T3 sequence (whole entry)
# T5 sequence (P18507 whole entry): T4 sequence (P18507 whole entry)
# T5 sequence (P28472 whole entry): T2 sequence (whole entry)
# [14] = molecular target: T1, GABA-A receptor; alpha-1/beta-3/gamma-2 (Homo sapiens); experiment: Binding affinity to human GABAA receptor alpha1beta3gamma2 expressed in HEK293 TetR cells assessed as photolabeling at 0.7 uM after 30 mins in presence of 300 uM GABA by coomassie blue staining based fluorographic method; assay type: cell-based; settings: tested as the 3H-labelled form
# [15] = molecular target: T1, GABA-A receptor; alpha-1/beta-3/gamma-2 (Homo sapiens); experiment: Induction of [3H]azietomidate photoincorporation at human GABAA receptor alpha1beta3gamma2 expressed in HEK293 TetR cells at 30 uM after 30 mins by liquid scintillation counting method; assay type: cell-based
# Procedure, shortened: (§5)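 Purified FLAG-tagged human α1β3γ2 GABAAR from tetracycline-inducible HEK293S cells, in 5 mM CHAPS/0.2 mM asolectin. Equilibrated 30 min at 4°C with 3 μM [3H]azietomidate or 1 μM [3H]R-mTFD-MPAB, then with test drug (final methanol 0.5%) for another 30 min at 4°C. Irradiated on ice at 365 nm for 30 min. Stained subunit bands excised from SDS-PAGE gels; 3H counted by liquid scintillation.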
# Anura [16] = experiment: Anesthetic activity in tadpole assessed as loss of righting reflexes at 0.03 to 10 uM pretreated with tadpole followed by compound washout and transfer to fresh water measured up to 1 hr; assay type: functional, organism-based
# [17] = molecular target: T1, GABA-A receptor; alpha-1/beta-3/gamma-2 (Homo sapiens); experiment: Induction of [3H]R-mTFD-MPAB photoincorporation at human GABAA receptor alpha1beta3gamma2 expressed in HEK293 TetR cells at 30 uM after 30 mins by liquid scintillation counting method; assay type: cell-based; procedure, shortened: as §5
# [18] = molecular target: T1, GABA-A receptor; alpha-1/beta-3/gamma-2 (Homo sapiens); experiment: Binding affinity to human GABAA receptor alpha1beta3gamma2 expressed in HEK293 TetR cells assessed as photolabeling at 0.4 uM after 30 mins in presence of 100 uM bicuculline by coomassie blue staining based fluorographic method; assay type: cell-based; settings: tested as the 3H-labelled form
# [19] = molecular target: T1, GABA-A receptor; alpha-1/beta-3/gamma-2 (Homo sapiens); experiment: Induction of [3H]R-mTFD-MPAB photoincorporation at human GABAA receptor alpha1beta3gamma2 expressed in HEK293 TetR cells at 10 uM after 30 mins by liquid scintillation counting method relative to control; assay type: cell-based; procedure, shortened: as §1
# [20] = molecular target: T1, GABA-A receptor; alpha-1/beta-3/gamma-2 (Homo sapiens); experiment: Binding affinity to human GABAA receptor alpha1beta3gamma2 expressed in HEK293 TetR cells assessed as photolabeling at 0.4 uM after 30 mins in presence of 300 uM GABA and 30 uM alphaxalone by coomassie blue staining based fluorographic method; assay type: cell-based; settings: tested as the 3H-labelled form
# [21] = molecular target: T1, GABA-A receptor; alpha-1/beta-3/gamma-2 (Homo sapiens); experiment: Binding affinity to human GABAA receptor alpha1beta3gamma2 expressed in HEK293 TetR cells assessed as photolabeling at 0.4 uM after 30 mins in presence of 300 uM GABA by coomassie blue staining based fluorographic method; assay type: cell-based; settings: tested as the 3H-labelled form
# [22] = molecular target: T1, GABA-A receptor; alpha-1/beta-3/gamma-2 (Homo sapiens); experiment: Induction of [3H]azietomidate photoincorporation at human GABAA receptor alpha1beta3gamma2 expressed in HEK293 TetR cells at 1 uM after 30 mins by liquid scintillation counting method relative to control; assay type: cell-based; procedure, shortened: as §1
Compound,Ratio EC50 (Anura [2]),fold change (FC) [5],pEC50 (Anura [7]),Activity [8] [%],Activity [9] [%],pEC50 [11],inhibition [12],pEC50 [13],Activity (Anura [16]),also measured
CC(=O)[C@H]1CC[C@H]2[C@@H]3CC[C@H]4C[C@H](O)CC[C@]4(C)[C@H]3C3(C[C@]12C)N=N3,17,30,6.96,0.4,0.2,6.70,Dose-dependent effect,6.60,–,Activity [1]: Active; Activity [3]: Active; Activity (Anura [4]): inactive; Activity [6]: Active; Activity [10]: Active; Activity [14]: Active
CC(=O)[C@H]1CC[C@H]2[C@@H]3CC[C@H]4C[C@H](O)CC[C@]4(C)[C@H]3C(=O)C[C@]12C [ALFAXALONE],–,–,5.72,–,–,–,Dose-dependent effect,–,inactive,Activity [15]: Active; Activity [17]: Active
CC(=O)[C@H]1CC[C@H]2[C@@H]3CC[C@H]4C[C@H](O)CC[C@]4(C)[C@H]3[C@@H](OC(=O)c3c(F)c(F)c(N=[N+]=[N-])c(F)c3F)C[C@]12C,2.6,17,6.14,10,6,6.30,Dose-dependent effect,6.11,inactive,Activity [18]: Active; Activity [19]: 75%; Activity [20]: Active; Activity [21]: Active; Activity [22]: 50%
